According to publication PMC9826439 (Chemistry (Weinheim an Der Bergstrasse, Germany), 2022):

Tests used:
human cathepsin L = human cathepsin L (Homo sapiens, UniProt P07711); assay: Cathepsin L inhibition assay; type: biochemical; settings: ratio of k inac/K i values
Method in brief: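 Commercial human cathepsin; inactivation progress curves recorded for 60 min at five test-compound concentrations, in duplicate. pNA substrates were read at 405 nm (cuvette) and AMC substrates at λex 360/λem 460 nm. kobs came from a non-linear progress-curve fit, and kinac/Ki from a kobs vs [I] fit corrected by [S]/Km. Remaining activity was taken at 5 μM. SR is the ratio of rhodesain to cathepsin kinac/Ki.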

[1] = biological target: rhodesain-like proteases (TbCatLs) in T. b. brucei cell lysate (Trypanosoma brucei brucei, UniProt P14658); assay: Competition profiling assay with ABP 7, T. b. brucei cell lysate; type: biochemical; settings: T. b. brucei cell lysate 80 μg protein; inhibitor 0.016–10 μM, then ABP 7 5 μM
rhodesain = rhodesain (Trypanosoma brucei rhodesiense, UniProt Q95PM0); settings: E-64 15 µM preincubated 37 °C 15 min, then ABP 7 15 µM
Chain of rhodesain (Q95PM0 126-340 limits assumed): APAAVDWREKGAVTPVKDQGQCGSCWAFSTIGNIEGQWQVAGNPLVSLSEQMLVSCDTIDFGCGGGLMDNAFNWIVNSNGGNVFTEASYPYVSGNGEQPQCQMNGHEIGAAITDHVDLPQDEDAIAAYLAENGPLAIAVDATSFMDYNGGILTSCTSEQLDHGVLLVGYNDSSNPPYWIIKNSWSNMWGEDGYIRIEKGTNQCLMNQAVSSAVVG

Chain of human cathepsin L (P07711 114-333): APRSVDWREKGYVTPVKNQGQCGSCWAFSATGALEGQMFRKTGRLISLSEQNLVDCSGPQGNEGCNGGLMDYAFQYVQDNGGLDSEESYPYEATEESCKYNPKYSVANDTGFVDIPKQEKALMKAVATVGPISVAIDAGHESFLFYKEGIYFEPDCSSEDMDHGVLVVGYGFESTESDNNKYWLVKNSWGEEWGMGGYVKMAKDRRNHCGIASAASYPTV
Chain of rhodesain-like proteases (TbCatLs) in T. b. brucei cell lysate (P14658 126-450): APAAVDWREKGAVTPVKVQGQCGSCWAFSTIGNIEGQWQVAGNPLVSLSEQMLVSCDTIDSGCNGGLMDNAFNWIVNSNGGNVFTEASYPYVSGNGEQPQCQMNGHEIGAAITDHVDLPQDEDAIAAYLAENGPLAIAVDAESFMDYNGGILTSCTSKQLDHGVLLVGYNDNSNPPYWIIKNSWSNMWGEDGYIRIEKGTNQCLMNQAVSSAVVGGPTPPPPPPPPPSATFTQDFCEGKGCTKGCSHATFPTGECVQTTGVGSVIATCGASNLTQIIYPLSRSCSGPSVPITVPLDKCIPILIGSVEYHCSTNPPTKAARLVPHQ

selectivity ratio (SR rhodesain/cathepsin L) (human cathepsin L)	concentration at which significantly lowered ABP 7 labeling signal was observed [1]	generation of the fluorescent rhodesain-7 adduct (rhodesain)	SMILES
23.8	80 nM	–	Cc1ccc(C[C@H](NC(=O)OC(C)(C)C)C(=O)NC/C=C/S(=O)(=O)c2ccccc2)cc1 [Compound 2, (S,E)‐tert‐Butyl 1‐oxo‐1‐(3‐(phenylsulfonyl)allylamino)‐3‐p‐tolylpropan‐2‐ylcarbamate]
–	–	completely abolished	CC(C)C[C@H](NC(=O)[C@H]1O[C@@H]1C(=O)O)C(=O)NCCCCN=C(N)N [E‐64]
